Screening results (PubChem BioAssay)
Only some compounds are listed: those with a hit (about 1.5% of all), similar ones and a draw of the others.
EBI2 block = EBI2 (human) antagonism; 0.81% of 360,000 active; P32249; EBI2 beta-arrestin recruitment, luminescence, 7a,25-OHC stimulated; inhibition, % at 5 µM; in the data active means inhibition above about 38%;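 further: enzyme fragment complementation signal reports receptor beta-arrestin coupling in cells; 0% = agonist plus DMSO wells and 100% = wells without agonist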
APJ agonist = activates the human apelin receptor APJ; CHO-K1 APJ PathHunter beta-arrestin, luminescence; 0% DMSO wells, 100% apelin; activation, % at 20 µM; 0.11% of 330,000 active;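 active means activation more than six SD over the plate average, tested at 20 µM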;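 further: 0% = DMSO alone and 100% = apelin-13 at 10 nM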
Target sequence (P35414 whole entry, looked up): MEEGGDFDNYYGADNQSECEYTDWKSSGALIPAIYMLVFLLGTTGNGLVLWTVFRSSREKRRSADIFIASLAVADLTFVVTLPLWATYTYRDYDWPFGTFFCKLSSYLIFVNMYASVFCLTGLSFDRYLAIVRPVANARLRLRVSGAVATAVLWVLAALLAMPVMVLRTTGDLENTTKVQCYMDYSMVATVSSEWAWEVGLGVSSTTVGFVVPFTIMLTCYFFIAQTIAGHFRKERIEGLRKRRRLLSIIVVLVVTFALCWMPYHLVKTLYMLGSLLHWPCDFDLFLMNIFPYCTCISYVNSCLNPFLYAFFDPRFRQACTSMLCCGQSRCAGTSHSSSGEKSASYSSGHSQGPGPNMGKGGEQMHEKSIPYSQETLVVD
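Assay system – PathHunter CHO-K1 APJ (AGTRL-1) beta-arrestin reporter cells · Compound – one dose, 20 µM compound, 1% DMSO · Timing – compound 90 min 25 °C, reagent 1 h · Measured by – luminescence from split beta-galactosidase complementation, Galacton Star/Emerald II substrate · Measure – beta-arrestin recruitment to APJ as agonist activity, luminescent signal · Benchmarks – DMSO vs Apelin-13 10 nM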
APJ antagonist = antagonists of human APJ apelin receptor; AID 2521; CHO-K1 APJ beta-arrestin complementation, luminescence; 0.32% of 330,000 active; inhibition, % at 20 µM;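 active means inhibition above about 40% at 20 µM, limit read from the data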;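 further: cells challenged with 10 nM apelin-13 agonist together with compound; plate controls were apelin-13 plus DMSO wells for no effect and DMSO wells lacking apelin-13 for full effect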
CXCR6 inh = blocks human CXCR6 beta-arrestin recruitment | CHO-K1 PathHunter CXCR6 beta-arrestin, luminescence | inhibition, % at 20 µM | 0.36% of 360,000 active | AID 602244; in the data active means inhibition above about 34%, passing the limit was not always enough;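 further: antagonist mode with CXCL16 agonist at 10 nM final; 0% = 10 nM CXCL16 with DMSO and 100% = unstimulated wells without agonist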
Target sequence (O00574 whole entry, looked up): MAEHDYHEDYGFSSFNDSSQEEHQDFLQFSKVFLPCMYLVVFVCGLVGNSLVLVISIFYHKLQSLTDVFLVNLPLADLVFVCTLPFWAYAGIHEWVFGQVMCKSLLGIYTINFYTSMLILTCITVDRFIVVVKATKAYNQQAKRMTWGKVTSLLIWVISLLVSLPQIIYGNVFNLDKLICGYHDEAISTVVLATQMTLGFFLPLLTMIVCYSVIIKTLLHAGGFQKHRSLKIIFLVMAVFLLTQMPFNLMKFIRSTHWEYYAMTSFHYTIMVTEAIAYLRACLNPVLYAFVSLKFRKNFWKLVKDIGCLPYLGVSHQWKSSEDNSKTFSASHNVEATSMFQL
CCR6 antagonist = CCR6 (human) receptor antagonism; AID 493098; P51684; 0.49% of 340,000 active; inhibition, % at 20 µM; CHO-K1 CCR6 PathHunter beta-arrestin, luminescence, CCL20-stimulated;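 active means compounds whose inhibition of the agonist-driven luminescence signal at 20 µM reaches about 50%, limit read from the data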;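 further: cells stimulated with CCL20 at 14 nM final; plate controls were DMSO with CCL20 for no effect and DMSO without agonist for full effect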
EBI2 antag conf = confirmation of human EBI2 receptor antagonists. shares compounds with EBI2 block. EBI2 beta-arrestin luminescence, 7a,25-OHC antagonism. inhibition, % at 5 µM. 29% of 2,400 active. AID 651997;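 active means inhibition of at least 50%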
EBI2 agonist = EBI2 agonism counter-screen; EBI2-expressing cells, agonist mode, luminescence, 60 min; 0% vehicle, 100% 7α,25-dihydroxycholesterol control; shares compounds with EBI2 block; 2,400 tested, under 10 active; activation, % at 5 µM;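 active means activation of at least 50%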
bGal counter = inhibits E. coli beta-galactosidase, counter-screen for EBI2 antagonists. shares compounds with EBI2 block. purified beta-galactosidase, luminescent Galacton Star, 15 min. inhibition, % at 5 µM. 1% of 2,400 active;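 active means replicate-average signal at least 3 plate SD below neutral wells, shown as high inhibition, flagging enzyme-inhibiting false positives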;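 further: 0% = DMSO wells with enzyme and 100% = wells lacking enzyme; higher means stronger loss of beta-gal luminescence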
An asterisk follows results filed as active; . = not tested or not shown.

SMILES	EBI2 block	APJ agonist	APJ antagonist	CXCR6 inh	CCR6 antagonist	EBI2 antag conf	EBI2 agonist	bGal counter
Cc1ccc(C)c(C(=O)NCCN(C)C)c1	-1.5	-2.5	-16.3	-0.2	-3.6	.	.	.
O=C(CN1CCN(c2ccc(Cl)cc2[N+](=O)[O-])CC1)N1CCOCC1	7.1	2.9	-2.0	-7.0	-8.2	.	.	.
O=C1C=C(Nc2ccc(Cl)cc2)CC(c2ccccc2)C1 (configuration not stated)	69.9*	-1.0	5.6	-1.7	15.9	55.1*	-0.2	7.6
Cc1ccc(SCC(=O)Nc2ccc(-c3nc4ccccc4[nH]3)cc2)cc1	-10.0	0.8	7.1	4.5	15.8	.	.	.
COc1ccc(OCC(=O)N2CCN(C(=O)c3ccccc3)CC2)cc1	76.8*	-4.6	-10.5	-2.9	-3.2	74.2*	-1.0	-19.2
O=C(NCCN1CCN(C(=O)c2ccc(Br)cc2)CC1)c1ccc(Br)cc1	43.7*	3.4	14.7	-7.5	-1.8	22.4	-1.2	-5.6
Cc1nn(-c2ccccc2)c(C)c1/C=N/NC(=O)c1cc(-c2cccs2)[nH]n1	4.6	-1.2	5.4	2.2	25.2	.	.	.
COc1ccc(-n2c(=O)c3c(C)c(C)sc3n(Cc3ccc(F)cc3)c2=O)c(OC)c1	19.2	-3.7	-16.8	-1.1	-2.2	.	.	.
COc1ccc(NC(=O)c2ccc(OC(F)F)cc2)cc1Cl	45.6*	-1.8	6.1	-4.4	15.0	53.9*	-1.1	-10.5
c1ccc(Cc2nn3c(COc4ccccc4)nnc3s2)cc1	60.2*	-3.5	-13.5	3.0	-4.2	39.8	0.8	4.8
Cc1nn(-c2ccc(N3CCCCC3)nn2)c(C)c1CCC(=O)Nc1ccc(F)c(F)c1	2.6	13.3	-1.3	1.0	-7.0	.	.	.
CCOC(=O)c1ccc(S(=O)(=O)N2CCN(C(=O)c3cc4ccccc4o3)CC2)cc1	91.4*	1.7	7.1	-1.7	14.4	58.6*	0.2	1.6
CCCCCCn1c(=O)n2n(c1=O)C[C@]1(OC(=O)NC3CC3)CN(S(=O)(=O)c3ccc(C)cc3)C[C@]1(O)C2	-2.4	.	.	-5.5	.	.	.	.
N#C/C(=C\c1ccc(Br)s1)C(=O)N1CCN(c2ccccc2)CC1	73.2*	2.5	7.4	8.9	4.6	20.6	0.0	8.0
CCN(CC(=O)NCc1ccc(F)cc1)C(=O)Cc1ccc(OC)cc1	2.6	-2.0	-5.3	-2.5	-5.2	.	.	.
CCOc1ccc(NC(=S)Nc2ccc(OC(F)(F)F)cc2)cc1	75.8*	-1.5	20.5	0.7	-7.2	53.4*	-1.0	-19.3
Cc1cccc(NS(=O)(=O)c2ccc3[nH]c(=O)cc(C(=O)OC(C)C(=O)Nc4ccc([N+](=O)[O-])cc4)c3c2)c1 (configuration not stated)	46.6*	0.3	18.4	1.3	26.2	38.2	-0.5	8.9
CC(=NOC(=O)c1ccc(I)cc1)c1nccs1	-3.1	.	.	2.6	.	.	.	.
O=C(/C=C/c1cccc([N+](=O)[O-])c1)c1ccco1	-10.1	0.1	20.3	-0.2	19.8	.	.	.
O=C(c1ccc(Cl)nc1)c1cccs1	.	-1.5	-22.8	.	3.5	.	.	.
COc1cc(-c2nc3cc(C)ccn3c2NC2CCCCC2)ccc1-c1ccc(C(C)=O)cc1	58.6*	6.9	12.6	10.4	7.8	45.6	-1.5	-1.9
Clc1ccc(OCc2nnnn2-c2ccccc2)cc1	78.6*	-4.9	6.8	-1.8	22.1	54.4*	1.6	3.8
Cc1ccsc1C1Nc2ccc3ncccc3c2C2=C1C(=O)CC(C)(C)C2 (configuration not stated)	93.6*	0.0	-17.9	12.5	18.0	75.9*	-0.2	3.4
COc1ccc(S(=O)(=O)N(C)C[C@H]2OCc3cnnn3CCCC(=O)N([C@H](C)CO)C[C@@H]2C)cc1	-4.6	.	.	2.5	.	.	.	.
COc1cc(/C=C(\C#N)C(=O)c2c(C)[nH]c3ccccc23)cc(OC)c1OC	44.8*	1.0	6.0	-4.6	10.8	35.1	2.8	6.7
SMILES	EBI2 block	APJ agonist	APJ antagonist	CXCR6 inh	CCR6 antagonist	EBI2 antag conf	EBI2 agonist	bGal counter
Cc1nc(N2CCCCC2)c2c(C)c(C(=O)Nc3ccccc3C(F)(F)F)sc2n1	6.0	-2.5	6.3	-13.5	-5.1	.	.	.
COc1cc(-c2nc3ccc(C)cn3c2NCc2ccccc2)ccc1-c1cccc(Cl)c1	80.0*	-3.2	19.7	8.4	13.9	66.5*	1.1	-5.1
CC(C)N(C)c1ncnc2c1ncn2[C@H]1CN(Cc2ccc(Cl)cc2)C[C@@H](CO)O1	82.8*	.	.	-0.4	.	77.0*	-2.3	-8.7
O=[N+]([O-])c1cccnc1S(=O)(=O)c1ccccc1	-22.4	0.3	2.2	7.6	18.5	.	.	.
N#Cc1ccc(OCC(O)CN2CCN(C(c3ccccc3)c3ccccc3)CC2)cc1 (configuration not stated)	88.6*	-1.4	2.5	3.5	9.5	58.9*	-0.9	-11.0
COc1ccc(OCCN2CCC(C(=O)NC(c3ccccc3)c3ccc4ccccc4n3)CC2)cc1 (configuration not stated)	49.4*	.	.	15.1	.	14.0	-1.2	-12.9
Cc1cc(C)c2cc(C(=O)N3CCC(C(=O)c4ccc(F)cc4)CC3)[nH]c2c1	89.9*	1.1	-1.4	-3.1	13.6	83.7*	1.3	1.2
O=C(c1cc(-c2ccccc2Cl)on1)N1CCCC1	2.7	-2.2	9.7	-0.7	21.6	.	.	.
COc1ccccc1N(C(=O)c1ccncc1)c1nc(-c2ccc([N+](=O)[O-])cc2)cs1	55.1*	6.3	-2.7	-9.4	6.7	74.2*	1.2	0.9
Cc1cccc(NC(=O)c2ccc(OC3CSC3)cc2)c1	55.4*	-3.4	2.8	-14.5	0.8	48.1	1.8	-2.6
COc1cc2cc(CCOC(=O)c3ccc(C#N)cc3)oc(=O)c2cc1OC	7.8	-1.0	23.6	-1.3	2.2	.	.	.
CC(C)Nc1nc(NCCOc2ccccc2Cl)c2sc(-c3ccccc3)cc2n1	51.8*	.	.	8.7	.	30.1	0.1	-14.8
Cn1c(N)c(S(=O)(=O)N2CCN(c3ccccc3Cl)CC2)c(=O)n(C)c1=O	5.6	-1.4	-1.7	-2.7	-18.4	.	.	.
O=C(Nc1cc(C(F)(F)F)ccc1N1CCOCC1)c1cccc(S(=O)(=O)N2CCOCC2)c1	1.6	.	.	1.2	.	.	.	.
